# From PubChem
# This is a sample that favours compounds with a hit; in the whole collection about 3.2% have one here.
# TRPML3 ag = activates the human TRPML3 channel; Q8TDD5; AID 1448; actives 0.29% (n = 220,000); activation, % at 3 µM; HEK293 TRPML3-YFP, Fluo-8 calcium fluorescence; 100% = the carbachol control signal;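 active = activation above its plate's cutoff, the mean activation of the plate's test wells plus 3 SD, cut at about 12% in these data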;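 also: 0% = DMSO only wells and 100% = carbachol wells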
# Target sequence (Q8TDD5 whole entry, looked up): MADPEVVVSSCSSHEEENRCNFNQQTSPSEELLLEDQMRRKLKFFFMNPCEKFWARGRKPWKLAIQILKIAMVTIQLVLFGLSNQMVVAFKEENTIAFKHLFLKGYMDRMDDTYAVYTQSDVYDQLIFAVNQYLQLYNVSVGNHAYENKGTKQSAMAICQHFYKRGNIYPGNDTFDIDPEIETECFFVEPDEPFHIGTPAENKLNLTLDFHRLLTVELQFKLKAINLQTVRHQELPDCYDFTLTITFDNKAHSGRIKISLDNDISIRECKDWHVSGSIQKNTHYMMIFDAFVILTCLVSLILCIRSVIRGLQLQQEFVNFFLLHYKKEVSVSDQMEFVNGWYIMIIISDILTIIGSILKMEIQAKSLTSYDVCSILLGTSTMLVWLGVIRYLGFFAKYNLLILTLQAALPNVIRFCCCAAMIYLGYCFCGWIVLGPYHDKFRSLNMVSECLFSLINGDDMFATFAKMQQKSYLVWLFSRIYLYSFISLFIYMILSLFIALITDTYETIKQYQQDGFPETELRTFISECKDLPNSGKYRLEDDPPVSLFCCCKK
#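 Material: TRPML3-YFP stable HEK293 cells | Dosing: One concentration, 3 µM nominal, 0.3% DMSO | Timing: 125 s total fluorescence read per well | Technique: Fluo-8 calcium dye fluorescence, ex 470-495, em 515-575 nm | Measure: Percent activation from peak-to-basal fluorescence ratio, scaled between DMSO and carbachol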
# TRPN1 ag = agonists of zebrafish TRPN1 channel | AID 1424 | activation, % at 3 µM | HEK293 zebrafish TRPN1-YFP, Fluo-8 calcium fluorescence; 100% = response to 87 µM carbachol | actives 0.18% (n = 220,000);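 active = activation above its plate's cutoff, the mean activation of test wells on that plate plus 3 SD, cut at about 19% in these data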;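 also: 0% = DMSO alone and 100% = 87 µM carbachol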
#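 Material – zebrafish TRPN1-YFP in HEK293 cells · Doses – 3 µM single point · Schedule – dye 1 h 37 °C plus 30 min RT · Signal – Fluo-8 calcium fluorescence, excitation 470-495 nm, emission 515-575 nm · Read-out – % activation versus carbachol response · Control set – carbachol high, DMSO low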
# OX1R antag-1 = OX1R (human) antagonism; inhibition, % at 6.6 µM; OX1R-expressing cells, FRET antagonist read-out; actives 1.8% (n = 330,000); O43613; in the data active = inhibition mostly above about 38%, no sharp cut-off; inactive = mostly below about 40%;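 also: 0% = agonist challenge alone and 100% = reference antagonist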
# CHO parental Ca = counter-screen: ATP calcium response change in parental CHO cells; AID 463079; actives 0.63% (n = 330,000); inhibition, % at 5.6 µM; parental CHO-K1, ATP-induced calcium, Fluo-8 fluorescence;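 active = inhibition above that plate's mean sample inhibition plus 3 SD, cut at about 26% in these data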;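 also: 0% = ATP-challenged DMSO wells and 100% = DMSO wells without ATP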
#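 Test system: untransfected parental CHO cell line. Compound: one dose, 5.6 µM nominal. Detection: intracellular calcium via Fluo-8 no-wash fluorescent dye. Measure: % inhibition. Benchmarks: ATP-challenged DMSO wells low, unchallenged DMSO wells high.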
# OX1R antag-2 = blocks the human orexin 1 receptor | AID 434989 | O43613 | CHO/OX1R cells, Fluo-8 calcium fluorescence, orexin A | actives 0.43% (n = 330,000) | inhibition, % at 5 µM;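 active = inhibition above its plate's threshold, mean inhibition of all tested compounds on the plate plus 3 SD, cut at about 37% in these data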;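 also: 0% = orexin A challenge wells and 100% = SB-334867-A antagonist wells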
# GPR7 antagonist = blocks human GPR7 receptor signaling; P48145; inhibition, % at 4.4 µM; GPR7-expressing cells, fluorescence antagonist assay; actives 1.1% (n = 290,000); in the data active = inhibition above about 16%, passing the limit was not always enough;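 also: cells stimulated with the agonist NPW; 0% = agonist with vehicle and 100% = vehicle without agonist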
# The depositor's hits bear a star; nt = no result shown.
SMILES,TRPML3 ag,TRPN1 ag,OX1R antag-1,CHO parental Ca,OX1R antag-2,GPR7 antagonist
O=Cc1cc(-c2ccccc2)[nH]c1-c1ccccc1,nt,nt,6,74*,21,7
O=C(CCn1cccc1)Nc1ccc(OC(F)(F)F)cc1,0,0,36,1,-9,-5
Cc1cc(C)c(O)c(-c2cc(C(=O)Nc3cccnc3)[nH]n2)c1,2,2,44*,3,26,-3
O=C(CCC1CCCN(C(=O)C2(c3ccccc3)CC2)C1)N1CCN(c2ccccn2)CC1 (centres undefined),2,3,15,-25,-37,-14
O=c1c(-c2nnc(SCc3ccc(Cl)cc3)o2)cccn1Cc1ccccc1,0,0,40*,2,-7,-14
Cc1ccccc1NC(=O)C1(NC(=O)c2cccc(N3C(=O)CSC3c3ccccc3)c2)CCCCC1 (centres undefined),0,-2,13,-36,-34,20*
Oc1ccc(Cl)cc1C=Nc1ccccc1Br,0,0,9,0,4,-9
COc1cc(C(=O)NCCNc2nc3cc(C)ccc3cc2C#N)cc(OC)c1OC,nt,nt,54*,-17,-16,-19
Cn1c2ccccc2c(=O)c2c(=O)n(C3CCCCCC3)c(C3CCCCC3)nc21,1,0,nt,nt,nt,-9
Cc1ccc(N)cc1O,nt,nt,38*,-5,-11,nt
Cc1ccc(S(=O)(=O)N2CCOCC2)cc1C(=O)N1c2ccccc2Sc2ccccc21,0,-1,13,-24,-30,4
CCOc1ccc(S(=O)(=O)NCCCN2CCCC2=O)cc1,1,1,11,-8,-12,-6
CN(C(=O)COC(=O)c1cccc(S(=O)(=O)N2CCOCC2)c1)C1CCS(=O)(=O)C1 (centres undefined),nt,nt,20,-3,3,nt
COc1ccccc1C(=O)COC(=O)Cn1[nH]c(=O)c2ccccc2c1=O,nt,nt,2,-5,-10,nt
N#CC1(NC(=O)COC(=O)c2cc([N+](=O)[O-])ccc2N2CCCC2)CCCCC1,nt,nt,12,-5,-23,nt
O=C(NC1CCCC1)c1ccc2c(c1)S(=O)(=O)c1ccccc1C2=O,nt,nt,65*,-16,-16,nt
O=S(=O)(NN1CCOCC1)c1cc(Cl)cc(Cl)c1O,nt,nt,2,6,-6,-21
O=c1c(-c2ccccc2)c(O)nc2ccccn12,0,1,7,4,2,19*
Cc1nc2ccccc2c2oc(C(=O)NCC3COc4ccccc4O3)cc12 (centres undefined),2,5,85*,41*,10,-5
CCc1ccccc1N(C1=NCCCS1)S(=O)(=O)c1ccc(C(C)(C)C)cc1,1,3,51*,4,0,-5
O=C1C=C(c2ccc3cc[nH]c3c2)C[C@@H](c2ccc3c(c2)OCO3)C1,nt,nt,-1,-9,-11,nt
COc1cc(-c2nc3c4ccccc4nc(=S)n3[nH]2)cc(OC)c1OC,nt,nt,12,-4,6,-13
O=C(CSc1cn(CCNC(=O)c2cccs2)c2ccccc12)NCc1ccccc1,0,1,41*,-15,-5,6
COc1cc(C(=O)NCCCN2CCCC2=O)cc(Br)c1OCc1ccccc1,nt,nt,3,-15,-29,nt
CCCc1cc(=O)[nH]c(Nc2ccc(Cl)cc2)n1,0,0,23,79*,22,-14
SMILES,TRPML3 ag,TRPN1 ag,OX1R antag-1,CHO parental Ca,OX1R antag-2,GPR7 antagonist
CC(OC(=O)c1cc(S(=O)(=O)N2CCOCC2)ccc1F)C(=O)NCc1ccc2c(c1)OCO2 (centres undefined),nt,nt,0,-12,-20,nt
COc1cccc(OCC(=O)Nc2cc(Cl)ccc2Oc2ccccc2)c1,1,-1,19,40*,-16,-6
O=C(CN1CCN(S(=O)(=O)c2ccc(F)cc2)CC1)Nc1ccc2c(c1)OCCO2,1,0,21,-8,-5,-12
CC(C)/C=C1\CC/C(=C\c2ccc(N(C)C)cc2)C1=O,8,22*,11,53*,66*,-5
COc1ccc2[nH]c(C(=O)N/N=C/c3ccccc3OC)cc2c1,nt,nt,56*,-6,-3,15
CCc1cc(Cn2nc(-c3ccccc3)cc2C(=O)NCc2cccs2)on1,nt,nt,50,50*,42,nt
CC(C)Cn1c(N)c(C(=O)COC(=O)C2=COCCO2)c(=O)n(C)c1=O,1,3,10,-18,-12,19*
CC(=O)NCc1ccc(-c2csc(-c3cccs3)n2)cc1,nt,nt,63*,-9,-14,1
CC1=NNC(=O)/C1=C\c1cn(-c2ccccc2)nc1-c1ccc(Cl)cc1,1,1,5,37*,53*,10
CCCCN(CC)S(=O)(=O)c1ccc(C(=O)N(CCCN(C)C)c2nc3cc(C)cc(C)c3s2)cc1,2,1,7,5,-38,23*
Nc1c(C(=O)c2ccccc2)oc2ccc(Br)cc12,1,0,59*,-32,24,14
S=C(NCc1ccccc1)NCc1ccc(CNC(=S)NCc2ccccc2)cc1,1,2,2,48*,29,15
CCc1nnc(N/N=C\c2ccc(OC(C)=O)c(OC)c2)n1N,nt,nt,44*,-14,-5,-5
C=CCNC(=O)NC(=O)c1csc([N+](=O)[O-])c1,0,2,46*,4,-18,0
CCn1c(CSCc2ccc(F)cc2)nnc1SCC(=O)N1CCN(c2ccccc2)CC1,1,0,12,-14,-16,-2
COc1cccc2sc(/N=C/N(C)C)nc12,0,1,15,-2,-18,-1
COc1cccc(CNC(=O)CSc2nnc3c(n2)[nH]c2ccccc23)c1,nt,nt,37,-14,-12,-1
C[C@@H]1NC(=O)c2cc([N+](=O)[O-])cc(I)c2NCCCC[C@@H](C(N)=O)NC(=O)[C@H](CCC(=O)O)NC1=O,0,1,53,2,-11,-6
CSc1ccc(S(=O)(=O)NCC(=O)OCC(=O)NCc2ccco2)cc1[N+](=O)[O-],nt,nt,44,2,-9,nt
COc1cccc(N=Nc2ccc(O)c3ncccc23)c1,nt,nt,10,55*,49*,-11
COc1ccc(OC)c(/C=N/NC(=O)c2ccc3nc[nH]c3c2)c1,1,0,-2,-5,4,-10
Nc1ccc(Nc2ccncc2[N+](=O)[O-])cc1,1,0,64*,-12,-6,-4
COC(=O)/C(C#N)=C1/C=Cc2ccccc2N1C,0,1,60*,-4,-34,-4
CC1(C)C2CCC1(C)C(OCC[N+](C)(C)CC(=O)OC1CCCCC1)C2 (centres undefined),0,0,6,-4,-18,20*
